Among the data in ChEMBL document CHEMBL1133383, “Synthesis and enzyme inhibitory activities of a series of lipidic diamine and aminoalcohol derivatives on cytosolic and secretory phospholipases A2” (Bioorg Med Chem Lett, 2000) are I and IC50 values, retold here.

Structures are written as SMILES.

Assay [1] concerns the target T1, Cytosolic phospholipase A2 (Mus musculus) (UniProt P47713).
T1 sequence (whole entry): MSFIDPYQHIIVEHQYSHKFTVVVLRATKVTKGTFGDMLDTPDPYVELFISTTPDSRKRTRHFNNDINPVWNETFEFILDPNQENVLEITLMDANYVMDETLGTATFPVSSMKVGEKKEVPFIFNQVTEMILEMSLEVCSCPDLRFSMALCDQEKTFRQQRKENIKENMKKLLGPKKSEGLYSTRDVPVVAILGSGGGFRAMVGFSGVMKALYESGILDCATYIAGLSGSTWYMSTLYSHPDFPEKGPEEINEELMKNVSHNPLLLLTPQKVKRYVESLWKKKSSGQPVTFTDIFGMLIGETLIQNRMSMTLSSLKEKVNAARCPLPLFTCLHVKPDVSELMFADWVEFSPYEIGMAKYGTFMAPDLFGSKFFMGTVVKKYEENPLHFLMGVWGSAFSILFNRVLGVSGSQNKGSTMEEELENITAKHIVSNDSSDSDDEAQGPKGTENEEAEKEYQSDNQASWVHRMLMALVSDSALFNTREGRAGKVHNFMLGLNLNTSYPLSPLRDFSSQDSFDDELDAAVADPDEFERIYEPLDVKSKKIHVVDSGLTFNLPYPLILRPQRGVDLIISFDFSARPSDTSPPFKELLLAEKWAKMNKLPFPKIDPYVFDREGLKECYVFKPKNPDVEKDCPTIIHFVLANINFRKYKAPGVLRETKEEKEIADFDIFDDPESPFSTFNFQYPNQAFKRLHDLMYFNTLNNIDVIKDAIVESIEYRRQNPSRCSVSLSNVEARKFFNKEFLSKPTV
Briefly: (§1) Effect on cytosolic Phospholipase A2 (PLA2) activity at a concentration of 100 uM. In short, it runs like this: (§2)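 Group IV cytosolic PLA2 from the RAW 264.7 macrophage line. Percent inhibition was measured at a single test concentration and reported as mean ± SEM (n=6). IC50 was determined only for compounds reaching 50% inhibition at that concentration.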

Assay [2] deals with T2, Cytosolic phospholipase A2 (Mus musculus, UniProt P47713).
T2 sequence (P47713 whole entry): T1 sequence (whole entry)
Described as §1. In short, it runs like this:
as §2

The target in assay [3] is Phospholipase A2 (Homo sapiens) (UniProt P04054). The settings on record: Apis mellifera; 10 uM.
The target in assay [4] is T3, Phospholipase A2, membrane associated (Homo sapiens, UniProt P14555).
T3 sequence (P14555 whole entry): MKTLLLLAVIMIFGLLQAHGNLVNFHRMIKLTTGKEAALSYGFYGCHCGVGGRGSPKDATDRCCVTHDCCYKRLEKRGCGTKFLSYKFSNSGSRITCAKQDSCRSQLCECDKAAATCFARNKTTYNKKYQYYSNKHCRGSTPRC
The assay is described as follows: (§3) Inhibition of secretory PLA2 activity in human recombinant synovial enzyme using [3H]oleate labelled membranes at a concentration of 10 uM. The procedure, abridged:
(§4)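 Secretory PLA2 activity was measured using autoclaved [3H]oleate-labelled membranes as substrate. The enzyme was either group II human recombinant synovial PLA2 or group I porcine pancreatic PLA2. Percent inhibition at a single concentration is reported as mean ± SEM (n=6), with significance marked at P<0.05 and P<0.01.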

The target in assay [5] is Phospholipase A2 (Homo sapiens) (UniProt P04054). As to conditions: Naja naja; 10 uM.
For assay [6], the target named is T4, Phospholipase A2, membrane associated (Homo sapiens) (UniProt P14555).
T4 sequence (whole entry): T3 sequence (P14555 whole entry)
The description is as §3. The procedure, abridged: as §4

Chain of Phospholipase A2 (Homo sapiens) (P04054 23-148 limits assumed): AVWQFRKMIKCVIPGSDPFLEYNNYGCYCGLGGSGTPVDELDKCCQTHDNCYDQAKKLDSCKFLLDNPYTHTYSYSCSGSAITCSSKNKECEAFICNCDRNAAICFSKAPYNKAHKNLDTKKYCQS

`CCCCCCCCCCCCCCC(N)CN(CC(=O)OCC)CC(=O)OCC` (centres undefined) showed an I in assay [1] of 43.9%. In the case of `CCCCCCCCCCCCCCC(COCc1ccccc1)NC(=O)CCCC(=O)O` (centres undefined), the I in assay [1] worked out at 84.8%. In assay [2], this molecule had a 50% inhibitory concentration (IC50) of 10.5 µM.

Consider `CCCCCCCCCCCCCCC(COCc1ccccc1)NC(=O)/C=C/C(=O)O` (centres undefined), for which, in assay [1], the I is 60.7%. Inhibition in assay [2] was half-maximal at 69.5 µM (IC50). `CCCCCCCCCCCCCCC(CO)NC(=O)CCCC(=O)O` (centres undefined) yielded an I in assay [1] of 0%.

Take `CCCCCCCCCCCCCCC(=O)NC(CCCCCCCCCCCCCC)COC(=O)CCCCCC` (centres undefined): in assay [1], the I was 0.5%. `CCCCCCCCCCCCCCC(COCc1ccccc1)NC(=O)CCC(=O)O` (centres undefined) displayed an I in assay [1] of 72%. For the same molecule, half-maximal inhibition in assay [2] (IC50) required 62.8 µM. On to `CCCCCCCCCCCCCCC(CO)NCC(=O)O` (centres undefined), for which the I in assay [1] was found to be 25%. In the case of `CCCCCCCCCCCCCCC(COCc1ccccc1)N(CC)CC` (centres undefined), the I in assay [1] amounted to 1.9%. As to `CCCCCCCCCCCCCCCC(=O)C(F)(F)F`, the I in assay [1] came to 67.7%. The molecule also showed a 50% inhibitory concentration (IC50) in assay [2] of 11.7 µM. `CCCCCCCCCCCCCCC(COCc1ccccc1)NCC` (centres undefined) came in with an I in assay [1] of 0%.

Take `CCCCCCCCCCCCCCC(N)CN(CC)CC` (centres undefined): the I was determined as 57.6% in assay [3], 90.6% in assay [1], 51.5% in assay [5] and 82.7% in assay [6]. The concentration for half-maximal inhibition (IC50) in assay [4] worked out at 5.6 µM; in assay [2], 11.9 µM. Molecule `CCCCCCCCCCCCCCC(CNCC(=O)OCC)NC(=O)OC(C)(C)C` (centres undefined) came in with an I in assay [1] of 0%. For the molecule `CCCCCCCCCCCCCCC(=O)NC(CCCCCCCCCCCCCC)COC(=O)CCCCCCCCCCCCCC` (centres undefined), the I in assay [1] is 5.1%.

In turn, `CCCCCCCCCCCCCCC(N)CNC(=O)CCCC(=O)O` (centres undefined) displayed an I in assay [1] of 0%. With `CCCCCCCCCCCCCCC(CO)NCC` (centres undefined), the I came to 63.5% in assay [3], 25.2% in assay [1], 62.6% in assay [5] and 80% in assay [6]. In addition, the half-inhibitory concentration (IC50) in assay [4] turned out to be 3.7 µM.

Molecule `CCCCCCCCCCCCCCC(COC(=O)CCCCCC)NC(=O)CCCCCC` (centres undefined) had an I in assay [1] of 2.3%.
